Results reported in ChEMBL document CHEMBL1123521, “Isozyme-specific enzyme inhibitors. 10. Adenosine 5'-triphosphate derivatives as substrates or inhibitors of methionine adenosyltransferases of rat normal and hepatoma tissues” (J Med Chem, 1986).

Tests used:
[1] = molecular target: T1, S-adenosylmethionine synthetase (MAT 1 and MAT 2) (Rattus norvegicus) (UniProt P13444+P18298); assay: Relative inhibitory potency T/II in rat methionine adenosyltransferase
[2] = molecular target: S-adenosylmethionine synthase isoform type-2 (Rattus norvegicus) (UniProt P18298); assay: Inhibitory potency against rat Methionine adenosyltransferase II
Sequence of S-adenosylmethionine synthase isoform type-2 (Rattus norvegicus) (P18298 whole entry, canonical isoform): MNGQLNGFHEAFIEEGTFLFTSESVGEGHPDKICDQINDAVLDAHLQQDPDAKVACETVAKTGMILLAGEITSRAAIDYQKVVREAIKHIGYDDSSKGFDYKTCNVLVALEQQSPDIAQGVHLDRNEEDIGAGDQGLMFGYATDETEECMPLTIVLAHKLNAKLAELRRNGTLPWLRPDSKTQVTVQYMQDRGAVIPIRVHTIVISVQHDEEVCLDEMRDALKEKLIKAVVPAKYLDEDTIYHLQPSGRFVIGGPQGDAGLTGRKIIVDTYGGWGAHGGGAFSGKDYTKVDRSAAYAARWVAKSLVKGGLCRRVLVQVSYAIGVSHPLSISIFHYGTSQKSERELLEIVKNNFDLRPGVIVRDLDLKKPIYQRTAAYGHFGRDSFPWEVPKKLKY
Outline: (§1)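 MAT-II from rat kidney extract, taken through DEAE chromatography and diluted 10-fold daily. Duplicate 30-min incubations at 37 °C in 150 mM KCl–15 mM MgCl2–5 mM DTT–50 mM Tris-HCl pH 8.2 with 60 μM [14C]methionine. Mg-complexed inhibitor used at two levels (1-5 × Ki) against six to eight Mg-ATP levels (0.5-4.0 × KM). Product counted on phosphocellulose disks.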

[3] = molecular target: T1, S-adenosylmethionine synthetase (MAT 1 and MAT 2) (Rattus norvegicus); assay: Inhibitory potency against rat Methionine adenosyltransferase was reported; format: protein assay
Outline: (§2)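 MAT-T partly purified from rat Novikoff hepatoma cells grown intraperitoneally in rats: cytosol extract, DEAE-cellulose, stored at -20 °C, diluted 10-fold for use. Assay run in duplicate, 37 °C for 30 min, in 150 mM KCl–15 mM MgCl2–5 mM DTT–50 mM Tris-HCl pH 8.2 with 60 μM [14C]methionine. Inhibitors given as 1:1 Mg complexes at two levels of 1-5 × Ki, with six to eight Mg-ATP levels (0.5-4.0 × KM).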

[4] = molecular target: T1, S-adenosylmethionine synthetase (MAT 1 and MAT 2) (Rattus norvegicus); assay: (§3) Inhibitory potency against rat methionine adenosyltransferase was reported; format: protein assay; outline: as §2
[5] = molecular target: S-adenosylmethionine synthase isoform type-1 (Rattus norvegicus) (UniProt P13444); assay: Inhibitory potency against rat Methionine adenosyltransferase I
Sequence of S-adenosylmethionine synthase isoform type-1 (Rattus norvegicus) (P13444 whole entry, canonical isoform): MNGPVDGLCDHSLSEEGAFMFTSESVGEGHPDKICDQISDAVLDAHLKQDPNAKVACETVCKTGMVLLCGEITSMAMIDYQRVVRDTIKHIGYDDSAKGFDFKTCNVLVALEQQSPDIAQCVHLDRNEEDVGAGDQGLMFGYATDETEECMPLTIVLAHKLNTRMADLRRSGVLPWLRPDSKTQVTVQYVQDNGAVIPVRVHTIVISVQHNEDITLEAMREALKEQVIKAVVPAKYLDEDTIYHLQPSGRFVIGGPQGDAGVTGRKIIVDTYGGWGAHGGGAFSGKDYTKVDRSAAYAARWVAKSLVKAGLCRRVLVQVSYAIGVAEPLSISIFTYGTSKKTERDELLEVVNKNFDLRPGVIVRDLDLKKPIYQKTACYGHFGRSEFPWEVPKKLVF
Outline: (§4)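 Rat liver MAT-I, prepared free of MAT-II and MAT-III and diluted 5-fold. Duplicate assays at 37 °C, 30 min, in 150 mM KCl–7.5 mM MgSO4–2 mM DTT–50 mM HEPES pH 7.5 with 380 μM [14C]methionine. Two inhibitor levels (1:1 Mg complexes, 1-5 × Ki) run against six to eight Mg-ATP levels spanning 0.5-4.0 × KM. Ki taken from kinetic plots.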

[6] = test system: CSc1nc2c(N)ncnc2n1[C@@H]1O[C@H](COP(=O)(O)OP(=O)(O)OP(=O)(O)O)[C@@H](O)[C@H]1O; assay: (§5) Inhibitory constant against rat kidney Methionine adenosyltransferase II; outline: as §1
[7] = test system: Nc1ncnc2c1ncn2C1O[C@H](COP(=O)(O)OP(=O)(O)OP(N)(=O)O)[C@@H](O)[C@H]1O; assay: as §5; outline: as §1
[8] = test system: Nc1ncnc2c1ncn2[C@H]1C[C@H](O)[C@@H](COP(=O)(O)OP(=O)(O)OP(=O)(O)O)O1; assay: as §5; outline: as §1
[9] = test system: CNc1nc2c(N)ncnc2n1C1O[C@H](COP(=O)(O)OP(=O)(O)OP(=O)(O)O)[C@@H](O)[C@H]1O; assay: as §5; outline: as §1
[10] = test system: Nc1ncnc2c1ncn2[C@@H]1O[C@H](COP(=O)(O)OP(=O)(O)OP(=O)(O)O)[C@@H](O)[C@H]1O; assay: Inhibitory constant against rat kidney Methionine adenosyltransferase II, activity expressed as conc of Mg-ATP for half maximal velocity
Outline: (§6)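 Kinetics at 37 °C for 30 min, in duplicate, in 50 mM Tris-HCl pH 8.2, 150 mM KCl, 15 mM MgCl2, 5 mM DTT. Enzyme was MAT-T from ascites-passaged Novikoff hepatoma cells or MAT-II from rat kidney, both DEAE-cellulose fractions, with 60 µM [14C]methionine. Inhibitors given as 1:1 Mg complexes at two levels against six to eight Mg-ATP levels (0.5–4.0 × KM). Product counted on phosphocellulose disks.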

[11] = molecular target: S-adenosylmethionine synthase isoform type-2 (Rattus norvegicus) (UniProt P18298); assay: Relative maximum velocity against rat kidney Methionine adenosyltransferase II
Outline: (§7)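 Analogues at 1 mM tested as substrates of MAT-II (rat kidney) or MAT-T (Novikoff hepatoma), using 10 μL of enzyme stock per assay. Run at 37 °C for 30 min in Tris-HCl pH 8.2 with 150 mM KCl and 15 mM MgCl2, plus 60 μM [14C]methionine. Radiolabelled product bound to phosphocellulose disks and counted. Kinetic constants came from double-reciprocal plots.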

[12] = molecular target: T1, S-adenosylmethionine synthetase (MAT 1 and MAT 2) (Rattus norvegicus); assay: Relative maximum velocity against rat Methionine adenosyltransferase was reported; format: protein assay; outline: as §7
[13] = molecular target: S-adenosylmethionine synthase isoform type-2 (Rattus norvegicus) (UniProt P18298); assay: as §3; outline: as §2
[14] = test system: Nc1ncnc2c1ncn2[C@H]1C[C@H](O)[C@@H](COP(=O)(O)OP(=O)(O)OP(=O)(O)O)O1; assay: Inhibitory constant against rat liver Methionine adenosyltransferase I; outline: as §4
[15] = test system: Nc1ncnc2c1ncn2[C@@H]1O[C@H](COP(=O)(O)OP(=O)(O)OP(=O)(O)O)[C@@H](O)[C@H]1O; assay: […] rat liver Methionine adenosyltransferase I, activity expressed as conc of Mg-ATP for half maximal velocity
Outline: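 Rat liver MAT-I, free of MAT-II and MAT-III, was assayed in 50 mM HEPES pH 7.5, 150 mM KCl, 7.5 mM MgSO4, 2 mM DTT, with 380 µM [14C]methionine, at 37 °C for 30 min in duplicate. Mg-complexed inhibitor was used at two levels against six to eight Mg-ATP levels (0.5–4.0 × KM). Labelled product was captured on phosphocellulose and scintillation-counted; blanks lacked ATP.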

[16] = molecular target: S-adenosylmethionine synthase isoform type-1 (Rattus norvegicus) (UniProt P13444); assay: Relative maximum velocity against liver (MAT-I) in rat methionine adenosyltransferase was reported
Outline: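 Substrate activity measured with rat liver MAT-I at 37 °C for 30 min, pH 7.5 HEPES buffer, with 380 μM [14C]methionine. ATP analogue at 1 mM, with a higher enzyme amount (10 μL stock). [14C]S-adenosylmethionine captured on phosphocellulose paper and counted by scintillation. Blanks lacked ATP. Constants taken from linear double-reciprocal plots.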

[17] = molecular target: S-adenosylmethionine synthase isoform type-2 (Rattus norvegicus) (UniProt P18298); assay: Relative maximum velocity against rat Methionine adenosyltransferase II; outline: as §7
[18] = test system: CSc1nc2c(N)ncnc2n1[C@@H]1O[C@H](COP(=O)(O)OP(=O)(O)OP(=O)(O)O)[C@@H](O)[C@H]1O; assay: (§8) […] rat Methionine adenosyltransferase was reported; format: protein assay; outline: as §2
[19] = test system: CNc1nc2c(N)ncnc2n1C1O[C@H](COP(=O)(O)OP(=O)(O)OP(=O)(O)O)[C@@H](O)[C@H]1O; assay: as §8; format: protein assay; outline: as §2
[20] = test system: Nc1ncnc2c1ncn2[C@@H]1O[C@H](COP(=O)(O)OP(=O)(O)OP(=O)(O)O)[C@@H](O)[C@H]1O; assay: Inhibition of methionine adenosyltransferase in Novikoff Hepatoma(MAT-T), activity expressed as conc of Mg-ATP for half maximal velocity; format: protein assay; outline: as §6
[21] = molecular target: T1, S-adenosylmethionine synthetase (MAT 1 and MAT 2) (Rattus norvegicus); assay: Half maximal velocity relative to methionine adenosyltransferase; format: protein assay
Outline: (§9)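 ATP analogues run as Mg complexes and checked for substrate activity at 1 mM with more enzyme (10 µL stock). Apparent KM from linear double-reciprocal plots. MAT-I: rat liver, 50 mM HEPES pH 7.5, 150 mM KCl, 7.5 mM MgSO4, 2 mM DTT, 380 µM [14C]methionine. MAT-II (rat kidney) and MAT-T (Novikoff hepatoma DEAE fraction): 50 mM Tris-HCl pH 8.2, 150 mM KCl, 15 mM MgCl2, 5 mM DTT, 60 µM [14C]methionine. 37 °C, 30 min, duplicates.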

[22] = molecular target: S-adenosylmethionine synthase isoform type-1 (Rattus norvegicus) (UniProt P13444); assay: Half maximal velocity relative to Methionine adenosyltransferase; outline: as §9
[23] = molecular target: S-adenosylmethionine synthase isoform type-2 (Rattus norvegicus) (UniProt P18298); assay: Half maximal velocity relative to rat Methionine adenosyltransferase II
Outline: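 DEAE-purified rat kidney MAT-II in 50 mM Tris-HCl pH 8.2, 150 mM KCl, 15 mM MgCl2, 5 mM DTT, with 60 µM [14C]methionine. Analogue checked for substrate activity at 1 mM using more enzyme. Incubated 37 °C for 30 min in duplicate. Acid-quenched product bound to phosphocellulose disks and counted; blanks lacked ATP. KM taken from linear double-reciprocal plots.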

Sequence of S-adenosylmethionine synthase isoform type-2 (Rattus norvegicus), P18298 (P18298 whole entry, canonical isoform): as the sequence (P18298 whole entry, canonical isoform) above
Sequence of S-adenosylmethionine synthetase (MAT 1 and MAT 2) (Rattus norvegicus) (from UniProt P13444+P18298) (P18298 whole entry, looked up): as the sequence (P18298 whole entry, canonical isoform) above
Sequence of S-adenosylmethionine synthetase (MAT 1 and MAT 2) (Rattus norvegicus) (from UniProt P13444+P18298) (P13444 whole entry, looked up): as the sequence (P13444 whole entry, canonical isoform) above
Sequence of S-adenosylmethionine synthase isoform type-1 (Rattus norvegicus), P13444 (P13444 whole entry, canonical isoform): as above

Work on `Nc1ncnc2c1ncn2[C@@H]1O[C@H](COP(=O)(O)CP(=O)(O)OP(=O)(O)O)[C@@H](O)[C@H]1O` yielded an Inhibition potency T/II [1] of 0.89, an Inhibition potency [2] of 0.46 and an Inhibition potency [3] of 0.41.

For `CCCC(OP(=O)(O)OP(=O)(O)OP(=O)(O)O)[C@H]1O[C@@H](n2cnc3c(N)ncnc32)[C@H](O)[C@@H]1O` (some centres undefined), the Inhibition potency T/II [1] was 1.3, the Inhibition potency [2] was 2.92 and the Inhibition potency [4] was 3.78.

`CC(OP(=O)(O)OP(=O)(O)OP(=O)(O)O)[C@H]1O[C@@H](n2cnc3c(N)ncnc32)[C@H](O)[C@@H]1O` (some centres undefined) gave an Inhibition potency T/II [1] of 2.4, an Inhibition potency [5] of 15.6 and an Inhibition potency [2] of 0.74. It also gave an Inhibition potency [4] of 1.75.

For “S-adenosylmethionine synthase isoform type-2 (Rattus norvegicus), P18298”, the Km [6] was 100 µM, the Km [7] was 3300 µM and the Km [8] was 4000 µM. The Km [9] was 160 µM and the Km [10] was 140 µM.

`Nc1ncnc2c1ncn2C1O[C@H](COP(=O)(O)OP(=O)(O)OP(N)(=O)O)[C@@H](O)[C@H]1O` (some centres undefined) was tested, and the Relative Vmax [11] was 97 and the Inhibition potency [2] was 0.042.

`CNc1nc2c(N)ncnc2n1C1O[C@H](COP(=O)(O)OP(=O)(O)OP(=O)(O)O)[C@@H](O)[C@H]1O` (some centres undefined) was tested, and the Inhibition potency T/II [1] was 0.69, the Relative Vmax [12] was 19 and the Relative Vmax [11] was 37. For the same molecule, the Inhibition potency [13] was 0.61 and the Inhibition potency [2] was 0.88.

Molecule `Nc1ncnc2c1ncn2[C@@H]1O[C@H](COP(=O)(O)OP(=O)(O)NP(=O)(O)O)[C@@H](O)[C@H]1O` has an Inhibition potency T/II [1] of 1.4, an Inhibition potency [2] of 25.5 and an Inhibition potency [3] of 35.

Work on `CCCCNc1ncnc2c1ncn2C1O[C@H](COP(=O)(O)OP(=O)(O)OP(=O)(O)O)[C@@H](O)[C@H]1O` (some centres undefined) yielded an Inhibition potency T/II [1] of 2.5 and an Inhibition potency [2] of 0.26.

In the case of “S-adenosylmethionine synthase isoform type-1 (Rattus norvegicus), P13444”, the Km [14] is reported as 1540 µM and the Km [15] is reported as 140 µM.

With `CSc1nc(N)c2ncn([C@@H]3O[C@H](COP(=O)(O)OP(=O)(O)OP(=O)(O)O)[C@@H](O)[C@H]3O)c2n1` the Inhibition potency T/II [1] was 5.5, the Inhibition potency [2] was 0.23 and the Inhibition potency [3] was 1.27.

In the case of `Nc1ncnc2c1nc(SCCC(N)C(=O)O)n2C1O[C@H](COP(=O)(O)OP(=O)(O)OP(=O)(O)O)[C@@H](O)[C@H]1O` (some centres undefined), the Inhibition potency [2] is reported as 0.27.

`Nc1ncnc2c1ncn2[C@H]1C[C@H](O)[C@@H](COP(=O)(O)OP(=O)(O)OP(=O)(O)O)O1` was tested, and the Relative Vmax [16] was 26, the Relative Vmax [17] was 6.5 and the Inhibition potency [5] was 0.091. For the same molecule, the Inhibition potency [2] was 0.035.

“S-adenosylmethionine synthetase (MAT 1 and MAT 2) (Rattus norvegicus) (from UniProt P13444+P18298)” gave a Km [18] of 200 µM, a Km [19] of 230 µM and a Km [20] of 140 µM.

Molecule `CO[C@@H]1[C@H](O)[C@@H](COP(=O)(O)OP(=O)(O)OP(=O)(O)O)O[C@H]1n1cnc2c(N)ncnc21` has an Inhibition potency T/II [1] of 0.82, an Inhibition potency [2] of 1 and an Inhibition potency [4] of 0.82.

In the case of `Nc1ncnc2c1ncn2[C@@H]1O[C@H](COP(=O)(O)OP(=O)(O)OP(=O)(O)O)[C@@H](O)[C@H]1O`, the Relative Vmax [21] is reported as 100, the Relative Vmax [22] is reported as 100 and the Relative Vmax [23] is reported as 100.

In the case of `CO[C@H]1[C@@H](O)[C@H](n2cnc3c(N)ncnc32)O[C@@H]1COP(=O)(O)OP(=O)(O)OP(=O)(O)O`, the Inhibition potency T/II [1] is reported as 0.95, the Inhibition potency [2] is reported as 0.82 and the Inhibition potency [4] is reported as 0.78.

Molecule `CSc1nc2c(N)ncnc2n1[C@@H]1O[C@H](COP(=O)(O)OP(=O)(O)OP(=O)(O)O)[C@@H](O)[C@H]1O` has an Inhibition potency T/II [1] of 0.5, a Relative Vmax [12] of 7.3 and a Relative Vmax [11] of 3.1. It also gave an Inhibition potency [2] of 1.4 and an Inhibition potency [3] of 0.7.
